ChEMBL document CHEMBL1177871, “Synthesis and antitumor activity of novel 2',3'-diethanethio-2',3',5'-trideoxy-5'-triazolonucleoside analogues” (Eur J Med Chem, 2010)

How the values were obtained:
Assay type in all cases: functional, cell-based
HepG2 = experiment: Cytotoxicity against human HepG2 cells after 72 hrs by MTT assay; conditions: HepG2, 72 h
Procedure, shortened: (§1)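 Incubation was 72 h at 37 °C in 95% air/5% CO₂. MTT was then added for 4 h and absorbance read at 490 nm. EC₅₀ is the concentration giving 50% growth inhibition versus untreated control; 5-fluorouridine served as reference.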

A549 = experiment: Cytotoxicity against human A549 cells after 72 hrs by MTT assay; conditions: A549, 72 h; procedure, shortened: as §1
[1] = Cytotoxicity against human LAC cells after 72 hrs by MTT assay; procedure, shortened: as §1
HeLa = experiment: Cytotoxicity against human HeLa cells after 72 hrs by MTT assay; procedure, shortened: as §1

Structure (SMILES) | EC50 (HepG2) [µM] | EC50 (A549) [µM] | EC50 [1] [µM] | EC50 (HeLa) [µM]
CCS[C@@H]1[C@H](SCC)[C@@H](Cn2cc(-c3ccccc3C(F)(F)F)nn2)O[C@H]1n1cc(C)c(=O)[nH]c1=O | 22.1 | 7.23 | 50.6 | 54.3
CCOC(=O)c1cn(C[C@H]2O[C@@H](n3cc(C)c(=O)[nH]c3=O)[C@H](SCC)[C@@H]2SCC)nn1 | ≥ 100 | ≥ 100 | ≥ 100 | ≥ 100
CCS[C@@H]1[C@H](SCC)[C@@H](Cn2cc(-c3ccc(C)cc3)nn2)O[C@H]1n1cc(C)c(=O)[nH]c1=O | 21.6 | 12.3 | ≥ 100 | 77.5
CCS[C@@H]1[C@H](SCC)[C@@H](Cn2cc(-c3cccc(C)c3)nn2)O[C@H]1n1ccc(=O)[nH]c1=O | 18.3 | 12.2 | 99 | 18.8
CCS[C@@H]1[C@H](SCC)[C@@H](Cn2cc(-c3ccc(OC)cc3)nn2)O[C@H]1n1ccc(=O)[nH]c1=O | 16.2 | 16.8 | 24.3 | 27.7
CCS[C@@H]1[C@H](SCC)[C@@H](Cn2cc(-c3ccc(OC)cc3)nn2)O[C@H]1n1cc(C)c(=O)[nH]c1=O | 22.8 | 38.8 | 25.9 | 66
CCS[C@@H]1[C@H](SCC)[C@@H](Cn2cc(-c3ccc(F)cc3)nn2)O[C@H]1n1cc(C)c(=O)[nH]c1=O | 22.7 | ≥ 100 | ≥ 100 | 39.5
CCS[C@@H]1[C@H](SCC)[C@@H](Cn2cc(-c3ccccc3)nn2)O[C@H]1n1cc(C)c(=O)[nH]c1=O | 65 | 31.7 |  | 1.89
CCS[C@@H]1[C@H](SCC)[C@@H](Cn2cc(-c3ccccc3)nn2)O[C@H]1n1ccc(N)nc1=O | 57.1 | 64 |  | 33.5
CCS[C@@H]1[C@H](SCC)[C@@H](Cn2cc(-c3cccs3)nn2)O[C@H]1n1cc(C)c(=O)[nH]c1=O | ≥ 100 | 37.3 | ≥ 100 | 54.9
CCS[C@@H]1[C@H](SCC)[C@@H](Cn2cc(-c3ccccc3C(F)(F)F)nn2)O[C@H]1n1ccc(=O)[nH]c1=O | 30.3 | 19.4 | 81.1 | 32.8
CCS[C@@H]1[C@H](SCC)[C@@H](Cn2cc(-c3ccccc3)nn2)O[C@H]1n1ccc(=O)[nH]c1=O | 8.38 | 3.04 |  | 6.59
CCS[C@@H]1[C@H](SCC)[C@@H](Cn2cc(-c3ccc(F)cc3)nn2)O[C@H]1n1ccc(=O)[nH]c1=O | 22.6 | 22.9 | 72.4 | 37.4
CCS[C@@H]1[C@H](SCC)[C@@H](Cn2cc(-c3cccs3)nn2)O[C@H]1n1ccc(=O)[nH]c1=O | 91.8 | ≥ 100 | 86.5 | ≥ 100
CCS[C@@H]1[C@H](SCC)[C@@H](Cn2cc(COC(C)=O)nn2)O[C@H]1n1ccc(=O)[nH]c1=O | ≥ 100 | ≥ 100 | ≥ 100 | ≥ 100
CCOC(=O)c1cn(C[C@H]2O[C@@H](n3ccc(=O)[nH]c3=O)[C@H](SCC)[C@@H]2SCC)nn1 | ≥ 100 | ≥ 100 | ≥ 100 | ≥ 100
CCS[C@@H]1[C@H](SCC)[C@@H](Cn2cc(-c3ccc(C)cc3)nn2)O[C@H]1n1ccc(=O)[nH]c1=O | 19.9 | 6.78 | ≥ 100 | 46.7
O=c1[nH]cc(F)c(=O)[nH]1 [FLUOROURACIL] | 52.4 | 100 | 43.7 | 79.8
